Activity calls are given as the source filed them. No cut-off for these calls is given here.
How the values were obtained:
Intestine = assay: Drug uptake in ddY mouse intestine at 11.1 kBq, iv after 30 min by gamma counting; assay type: ADME, organism-based; details: in vivo, 0.5 h
Summary of the method: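 Male ddY mice (6 weeks, 30–35 g) received about 11.1 kBq [125I]tracer in 0.1 mL i.v. via tail vein. Killed at set times, organs dissected and weighed, radioactivity gamma counted. Reported as % injected dose/g tissue, mean ± SD, n = 5–6.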

Spleen = assay: Drug uptake in ddY mouse spleen at 11.1 kBq, iv after 0.5 min by gamma counting; assay type: ADME, organism-based; details: in vivo
Summary of the method: (§1)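 Male ddY mice (6 weeks, 30–35 g) were given about 11.1 kBq of [125I]tracer in 0.1 mL i.v. via the tail vein. At each time point the animals were killed and organs dissected, weighed and gamma-counted. Uptake is expressed as % injected dose per gram of tissue, mean ± SD, n = 5–6.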

Pancreas = assay: Drug uptake in ddY mouse pancreas at 11.1 kBq, iv after 30 min by gamma counting; assay type: ADME, organism-based; details: in vivo, 0.5 h; summary of the method: as §1
Mus musculus [1] = assay: In vivo binding affinity to GlyT1 in ddY mouse brain hippocampus at 33.3 kBq, iv after 60 mins in presence of N-Me-SSR504734 2 mg/kg, iv administered 15 mins prior to compound administration relative to control; assay type: functional, organism-based; set-up: dose 2 mg/kg; details: tested as the 125I-labelled form
Summary of the method: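 Male ddY mice (6 W, 30–35 g) were given blocker 2 mg/kg iv in 30% DMSO/saline 15 min before [125I] tracer (ca. 33.3 kBq, 0.1 mL, tail vein). Killed 60 min after tracer injection. Brain dissected into regions including hippocampus, weighed and gamma counted, giving % dose/g and region-to-blood ratio versus control. Mean ± SD, n = 5–6; Kruskal–Wallis with Dunn's post-test.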

[2] = target: T1, Sodium- and chloride-dependent glycine transporter 1 (Rattus norvegicus) (UniProt P28572); assay: Binding affinity to GlyT1 in rat brain thalamus at 0.03 to 0.04 nM preincubated for 20 mins in binding buffer before compound addition measured after 30 mins by autoradiography in presence of 0.01 mM GlyT1 inhibitor SSR504734 relative to control; assay type: tissue-based; details: tested as the 125I-labelled form
T1 sequence (whole entry): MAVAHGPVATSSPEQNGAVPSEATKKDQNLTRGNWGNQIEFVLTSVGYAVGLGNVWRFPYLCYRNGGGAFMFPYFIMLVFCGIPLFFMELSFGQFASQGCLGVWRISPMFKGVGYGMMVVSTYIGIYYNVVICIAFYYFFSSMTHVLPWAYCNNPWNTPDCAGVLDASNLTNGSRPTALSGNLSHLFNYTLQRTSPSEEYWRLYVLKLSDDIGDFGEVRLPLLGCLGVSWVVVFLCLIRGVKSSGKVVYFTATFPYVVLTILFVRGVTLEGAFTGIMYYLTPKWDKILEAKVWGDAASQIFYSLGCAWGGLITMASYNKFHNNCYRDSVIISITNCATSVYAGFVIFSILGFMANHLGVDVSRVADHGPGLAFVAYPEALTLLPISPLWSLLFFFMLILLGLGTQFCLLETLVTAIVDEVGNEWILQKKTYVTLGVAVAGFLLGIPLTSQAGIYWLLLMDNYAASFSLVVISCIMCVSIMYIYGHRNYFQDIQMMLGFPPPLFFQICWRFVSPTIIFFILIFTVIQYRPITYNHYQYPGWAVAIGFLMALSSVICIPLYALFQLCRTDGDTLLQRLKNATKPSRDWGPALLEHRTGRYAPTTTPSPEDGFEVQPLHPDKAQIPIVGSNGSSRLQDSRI

[3] = target: T1, Sodium- and chloride-dependent glycine transporter 1 (Rattus norvegicus); assay: Binding affinity to GlyT1 in rat brain thalamus at 0.03 to 0.04 nM preincubated for 20 mins in binding buffer before compound addition measured after 30 mins by autoradiography in presence of 0.01 mM GlyT2 inhibitor ORG25543 relative to control; assay type: tissue-based; details: tested as the 125I-labelled form
Mus musculus [4] = assay: In vivo binding affinity to GlyT1 in ddY mouse brain hippocampus at 33.3 kBq, iv after 30 mins in presence of SSR504734 2 mg/kg, iv administered 15 mins prior to compound administration relative to control; assay type: functional, organism-based; set-up: dose 2 mg/kg; details: tested as the 125I-labelled form
Summary of the method: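 Blocking study in male ddY mice (6 weeks, 30–35 g). The blocker (2 mg/kg in 30% DMSO/saline) was injected i.v. 15 min before about 33.3 kBq [125I]tracer i.v.; mice were killed at 30 or 60 min. Brains were divided into cortex, corpus callosum, hippocampus, thalamus, midbrain, medulla and cerebellum, weighed and gamma-counted as % dose/g. Values are mean ± SD, n = 5–6, compared to control by Kruskal–Wallis with Dunn's post-test.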

[5] = target: T1, Sodium- and chloride-dependent glycine transporter 1 (Rattus norvegicus); assay: Binding affinity to GlyT1 in rat brain corpus callosum at 0.03 to 0.04 nM preincubated for 20 mins in binding buffer before compound addition measured after 30 mins by autoradiography in presence of 0.01 mM GlyT2 inhibitor ORG25543 relative to control; assay type: tissue-based; details: tested as the 125I-labelled form
Summary of the method: (§2)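 Rat brain sagittal sections (20 µm) preincubated 20 min at 25 °C in Tris-HCl buffer pH 7.5 (NaCl, KCl, MgCl2, CaCl2), then 30 min at 25 °C with [125I] tracer (100 kBq, 0.03–0.04 nM) plus competitor (10 µM; glycine 1 or 10 mM). Cold washes, imaging plate 3 days, ROI PSL minus background per mm². % control from ≥triplicate slices, three rats.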

[6] = target: T1, Sodium- and chloride-dependent glycine transporter 1 (Rattus norvegicus); assay: Binding affinity to GlyT1 in rat brain hippocampus at 0.03 to 0.04 nM preincubated for 20 mins in binding buffer before compound addition measured after 30 mins by autoradiography in presence of GlyT1 inhibitor N-Me-SSR504734 relative to control; assay type: tissue-based; details: tested as the 125I-labelled form; summary of the method: as §2
[7] = target: T1, Sodium- and chloride-dependent glycine transporter 1 (Rattus norvegicus); assay: Binding affinity to GlyT1 in rat brain midbrain at 0.03 to 0.04 nM preincubated for 20 mins in binding buffer before compound addition measured after 30 mins by autoradiography in presence of 0.01 mM GlyT2 inhibitor ORG25543 relative to control; assay type: tissue-based; details: tested as the 125I-labelled form; summary of the method: as §2
[8] = target: T1, Sodium- and chloride-dependent glycine transporter 1 (Rattus norvegicus); assay: Binding affinity to GlyT1 in rat brain medullary region at 0.03 to 0.04 nM preincubated for 20 mins in binding buffer before compound addition measured after 30 mins by autoradiography in presence of 0.01 mM GlyT1 inhibitor SSR504734 relative to control; assay type: tissue-based; details: tested as the 125I-labelled form; summary of the method: as §2

| Drug uptake (Intestine) [% ID/g] | Drug uptake (Spleen) [% ID/g] | Drug uptake (Pancreas) [% ID/g] | Activity [2] [%] | Activity [3] [%] | Activity [5] [%] | Activity [6] [%] | Activity [7] [%] | Activity [8] [%] | SMILES | Activity (Mus musculus [1]) | Activity (Mus musculus [4]) |
| --- | --- | --- | --- | --- | --- | --- | --- | --- | --- | --- | --- |
| 5.76 | 0.97 | 12.02 |  |  |  |  |  |  | CN1CCCC[C@H]1[C@@H](NC(=O)c1cccc(C(F)(F)F)c1[125I])c1ccccc1 |  |  |
|  |  |  | 29.6 | 99.7 | 98.2 | 45.8 | 115 | 31.7 | CN1CCCC[C@H]1[C@@H](NC(=O)c1cccc(C(F)(F)F)c1I)c1ccccc1 | Active | inactive |

Reference: ChEMBL document CHEMBL1938298, “Synthesis and characterization of [¹²⁵I]2-iodo N-[(S)-{(S)-1-methylpiperidin-2-yl}(phenyl)methyl]3-trifluoromethyl-benzamide as novel imaging probe for glycine transporter 1” (Bioorg Med Chem, 2011)
